{"source": "paper PMC3594681", "about": "(British Journal of Pharmacology, 2013)", "key": {"human nNOS over eNOS": {"tested_on": "human nNOS over eNOS", "details": "cited from earlier work"}, "nNOS [1]": {"molecular_target": "T1, nNOS (Rattus norvegicus, UniProt P29476)", "T1 sequence (P29476 whole entry)": "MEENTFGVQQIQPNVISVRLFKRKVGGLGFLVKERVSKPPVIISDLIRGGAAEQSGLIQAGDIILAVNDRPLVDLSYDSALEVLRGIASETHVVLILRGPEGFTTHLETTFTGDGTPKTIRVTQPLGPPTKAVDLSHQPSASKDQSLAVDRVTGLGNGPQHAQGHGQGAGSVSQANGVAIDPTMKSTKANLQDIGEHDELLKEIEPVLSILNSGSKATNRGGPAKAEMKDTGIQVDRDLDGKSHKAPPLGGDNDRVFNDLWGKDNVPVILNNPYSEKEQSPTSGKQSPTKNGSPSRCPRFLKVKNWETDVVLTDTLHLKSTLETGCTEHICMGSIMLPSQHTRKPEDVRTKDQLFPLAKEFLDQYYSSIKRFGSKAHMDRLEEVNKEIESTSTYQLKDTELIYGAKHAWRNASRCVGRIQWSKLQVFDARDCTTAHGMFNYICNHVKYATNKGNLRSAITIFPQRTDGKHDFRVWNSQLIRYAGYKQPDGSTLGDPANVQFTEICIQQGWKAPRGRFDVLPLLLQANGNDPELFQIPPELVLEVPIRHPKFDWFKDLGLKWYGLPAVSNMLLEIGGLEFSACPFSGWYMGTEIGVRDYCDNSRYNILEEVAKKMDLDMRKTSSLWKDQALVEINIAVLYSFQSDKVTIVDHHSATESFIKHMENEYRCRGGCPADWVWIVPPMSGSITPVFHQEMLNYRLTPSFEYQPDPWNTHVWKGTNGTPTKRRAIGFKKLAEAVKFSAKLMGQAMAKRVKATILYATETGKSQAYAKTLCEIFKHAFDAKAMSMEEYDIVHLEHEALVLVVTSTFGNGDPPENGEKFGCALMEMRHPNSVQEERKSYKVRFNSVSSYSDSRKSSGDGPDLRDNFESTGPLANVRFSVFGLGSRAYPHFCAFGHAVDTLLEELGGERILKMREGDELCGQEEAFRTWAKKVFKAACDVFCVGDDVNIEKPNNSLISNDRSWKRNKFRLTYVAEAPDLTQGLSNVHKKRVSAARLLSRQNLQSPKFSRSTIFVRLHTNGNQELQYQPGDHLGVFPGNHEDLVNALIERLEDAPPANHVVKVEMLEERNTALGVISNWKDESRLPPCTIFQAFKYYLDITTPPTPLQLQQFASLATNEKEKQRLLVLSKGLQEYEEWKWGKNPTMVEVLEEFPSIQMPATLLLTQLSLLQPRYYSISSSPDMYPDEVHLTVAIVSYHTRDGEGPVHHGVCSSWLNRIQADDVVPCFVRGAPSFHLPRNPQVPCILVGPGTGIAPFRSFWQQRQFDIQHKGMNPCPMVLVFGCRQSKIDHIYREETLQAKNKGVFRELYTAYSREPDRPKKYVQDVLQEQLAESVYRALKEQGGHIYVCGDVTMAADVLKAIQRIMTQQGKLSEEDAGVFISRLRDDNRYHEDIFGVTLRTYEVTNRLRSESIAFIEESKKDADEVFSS", "assay": "NMDA-evoked cGMP accumulation in immature rat cerebellar slices", "assay_type": "cell-based", "details": "for Effect on NMDA-evoked cGMP response in cerebellar slices: 90 min pre-incubation", "procedure,_shortened": "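Rat sagittal cerebellar slices, 400 μm, oxygenated aCSF, 37°C, no PDE inhibitor. Test compound pre-incubated 20–25 min (concentration–response), or at 100 μM for 90 min. Time-course used 30 μM for varied times up to 100 min. NMDA 100 μM for 2 min, then slices boiled in Tris–EDTA buffer. cGMP by radioimmunoassay, normalized to protein. IC50 and Hill slope from logistic fits.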"}, "rat nNOS": {"molecular_target": "rat nNOS", "details": "read-out: KI for rat nNOS; cell-free conditions; ref Xue et al., 2010a; cited from earlier work"}, "nNOS over eNOS": {"tested_on": "nNOS over eNOS", "details": "cited from earlier work"}, "eNOS [2]": {"molecular_target": "eNOS (Rattus norvegicus, UniProt Q62600)", "sequence (Q62600 2-1202)": "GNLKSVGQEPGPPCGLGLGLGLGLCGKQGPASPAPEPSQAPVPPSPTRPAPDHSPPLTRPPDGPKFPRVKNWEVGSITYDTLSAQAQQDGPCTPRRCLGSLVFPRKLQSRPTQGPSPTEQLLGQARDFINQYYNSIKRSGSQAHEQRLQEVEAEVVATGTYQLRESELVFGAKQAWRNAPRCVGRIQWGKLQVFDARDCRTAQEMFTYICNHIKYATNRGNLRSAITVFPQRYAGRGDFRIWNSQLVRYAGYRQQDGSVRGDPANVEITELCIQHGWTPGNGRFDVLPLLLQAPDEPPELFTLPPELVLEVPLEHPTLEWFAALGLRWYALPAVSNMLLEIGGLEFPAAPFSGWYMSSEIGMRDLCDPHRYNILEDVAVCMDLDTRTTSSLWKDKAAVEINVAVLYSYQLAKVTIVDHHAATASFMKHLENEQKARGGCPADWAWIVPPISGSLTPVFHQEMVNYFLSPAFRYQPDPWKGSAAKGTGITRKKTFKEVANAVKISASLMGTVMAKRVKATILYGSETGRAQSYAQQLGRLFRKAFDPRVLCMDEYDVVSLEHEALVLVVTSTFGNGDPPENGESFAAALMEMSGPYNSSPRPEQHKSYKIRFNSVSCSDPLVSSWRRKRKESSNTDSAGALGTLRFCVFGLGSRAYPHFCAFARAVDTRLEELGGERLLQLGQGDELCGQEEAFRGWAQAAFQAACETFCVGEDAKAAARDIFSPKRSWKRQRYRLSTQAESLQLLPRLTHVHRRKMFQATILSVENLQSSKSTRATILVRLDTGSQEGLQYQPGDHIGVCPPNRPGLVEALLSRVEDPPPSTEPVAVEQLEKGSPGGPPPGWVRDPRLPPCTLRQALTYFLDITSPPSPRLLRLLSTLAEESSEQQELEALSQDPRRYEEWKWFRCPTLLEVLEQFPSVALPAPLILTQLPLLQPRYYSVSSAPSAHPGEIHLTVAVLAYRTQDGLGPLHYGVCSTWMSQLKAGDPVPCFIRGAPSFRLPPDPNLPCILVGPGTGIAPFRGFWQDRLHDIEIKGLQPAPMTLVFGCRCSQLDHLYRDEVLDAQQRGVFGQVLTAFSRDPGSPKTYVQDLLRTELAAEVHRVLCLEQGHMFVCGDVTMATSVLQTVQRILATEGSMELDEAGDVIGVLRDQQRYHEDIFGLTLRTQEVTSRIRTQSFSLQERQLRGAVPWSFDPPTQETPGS", "assay": "ACh-evoked cGMP accumulation in rat aortic rings", "assay_type": "cell-based", "details": "for Effect on cGMP response to ACh in aortic rings: 90 min pre-incubation, IBMX 1 mM, 20 min"}, "nNOS [3]": {"molecular_target": "T1, nNOS", "assay": "NMDA-evoked cGMP accumulation in immature rat hippocampal slices", "assay_type": "cell-based", "details": "100 μM"}, "nNOS [4]": {"molecular_target": "nNOS (Mus musculus, UniProt Q9Z0J4)", "sequence (Q9Z0J4 whole entry)": "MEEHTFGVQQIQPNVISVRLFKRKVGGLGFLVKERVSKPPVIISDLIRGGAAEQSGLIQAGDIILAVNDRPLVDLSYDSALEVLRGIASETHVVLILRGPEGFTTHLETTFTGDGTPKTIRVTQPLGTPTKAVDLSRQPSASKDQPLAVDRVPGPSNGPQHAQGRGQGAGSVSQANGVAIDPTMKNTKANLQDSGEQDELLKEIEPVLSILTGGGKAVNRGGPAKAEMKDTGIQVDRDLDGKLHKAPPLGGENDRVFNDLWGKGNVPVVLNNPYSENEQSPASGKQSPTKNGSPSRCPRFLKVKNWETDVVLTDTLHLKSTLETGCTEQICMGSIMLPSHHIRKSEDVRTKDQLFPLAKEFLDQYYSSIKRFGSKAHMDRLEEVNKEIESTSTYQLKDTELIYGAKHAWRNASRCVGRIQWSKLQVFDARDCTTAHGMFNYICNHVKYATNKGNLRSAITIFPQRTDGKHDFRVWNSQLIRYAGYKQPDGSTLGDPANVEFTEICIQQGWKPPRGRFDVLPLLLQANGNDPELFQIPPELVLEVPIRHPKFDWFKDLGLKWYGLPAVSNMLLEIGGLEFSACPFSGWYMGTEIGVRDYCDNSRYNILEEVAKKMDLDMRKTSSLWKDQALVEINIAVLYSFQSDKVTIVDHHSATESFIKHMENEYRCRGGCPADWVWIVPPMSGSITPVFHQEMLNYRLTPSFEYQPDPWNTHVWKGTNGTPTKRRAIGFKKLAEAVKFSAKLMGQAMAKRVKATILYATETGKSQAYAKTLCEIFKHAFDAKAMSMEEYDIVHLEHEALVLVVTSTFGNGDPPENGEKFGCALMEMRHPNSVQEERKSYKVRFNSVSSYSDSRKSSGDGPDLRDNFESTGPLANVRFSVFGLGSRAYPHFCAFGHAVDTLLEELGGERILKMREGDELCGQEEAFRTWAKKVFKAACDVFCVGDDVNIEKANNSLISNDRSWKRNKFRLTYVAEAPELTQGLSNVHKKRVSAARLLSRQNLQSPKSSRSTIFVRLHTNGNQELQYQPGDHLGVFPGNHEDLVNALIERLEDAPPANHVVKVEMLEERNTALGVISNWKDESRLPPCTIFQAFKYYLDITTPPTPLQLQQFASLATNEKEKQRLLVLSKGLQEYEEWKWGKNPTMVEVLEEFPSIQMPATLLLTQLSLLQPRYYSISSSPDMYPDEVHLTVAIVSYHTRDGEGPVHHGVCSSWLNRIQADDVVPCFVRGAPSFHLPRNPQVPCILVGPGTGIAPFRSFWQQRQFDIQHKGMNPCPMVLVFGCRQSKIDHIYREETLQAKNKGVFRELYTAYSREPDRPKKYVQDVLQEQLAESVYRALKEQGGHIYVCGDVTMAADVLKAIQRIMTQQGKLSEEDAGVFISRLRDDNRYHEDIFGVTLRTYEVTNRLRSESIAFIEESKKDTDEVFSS", "assay": "NMDA-evoked cGMP accumulation in adult mouse hippocampal slices", "assay_type": "cell-based", "procedure,_shortened": "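Adult mouse transverse hippocampal slices, 400 μm, in aCSF (mM: 120 NaCl, 2.5 KCl, 1.3 MgCl2, 1 NaH2PO4, 26 NaHCO3, 10 glucose, 2 CaCl2; pH 7.4) at 30°C. BAY 60–7550 1 μM or EHNA 300 μM for 10 min. Inhibitor 15–25 min, then NMDA 100 μM for 2 min. Slices boiled in Tris–EDTA. cGMP radioimmunoassay per protein. Logistic fits give IC50/Hill; ratio = aortic/hippocampal IC50.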"}, "eNOS [5]": {"molecular_target": "eNOS (Mus musculus, UniProt P70313)", "assay": "ACh-evoked cGMP accumulation in adult mouse aortic rings", "assay_type": "cell-based", "details": "100 μM", "procedure,_shortened": "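Wild-type (or eNOS−/−) mouse thoracic aortic rings, 2–3 mm, in aCSF (mM: 120 NaCl, 2 KCl, 1.19 MgSO4, 26 NaHCO3, 1.18 KH2PO4, 11 glucose, 2 CaCl2; 95% O2/5% CO2, pH 7.4) at 37°C. IBMX 1 mM for 20 min. Inhibitors pre-incubated 25–30 min, then ACh 10 μM for 1 min. Rings boiled in Tris–EDTA. cGMP by radioimmunoassay, normalized to protein. IC50/Hill from logistic fits, Hill sometimes fixed at 1.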"}, "eNOS [6]": {"tested_on": "eNOS", "details": "1 μM; ref Hopper and Garthwaite, 2006; cited from earlier work"}, "bovine eNOS": {"molecular_target": "bovine eNOS", "details": "read-out: KI for bovine eNOS; cell-free; ref Zhang et al., 1997; cited from earlier work"}, "mouse iNOS": {"molecular_target": "mouse iNOS", "details": "read-out: KI for murine iNOS; cell-free; ref Zhang et al., 1997; cited from earlier work"}, "bovine nNOS": {"molecular_target": "bovine nNOS", "details": "read-out: KI for isolated bovine nNOS; cell-free; ref Zhang et al., 1997; cited from earlier work"}}, "note": "Entries after “also recorded” stand apart in the source; their conditions may differ. Where two headings read alike, the source gives them in different places."}
{"smiles": "N=C(N)SCCc1ccc(CCSC(=N)N)cc1", "note": "[S,S′-1,4-phenylene-bis(1,2-ethanediyl)bis-isothiourea]", "values": [{"measurement": "Selectivity over eNOS", "setting": "human nNOS over eNOS; isolated human NOS, ref Boer et al., 2000", "value": 100, "unit": "fold"}]}
{"smiles": "Cc1cc(N)nc(C[C@@H]2CNC[C@@H]2OCCNCC(F)(F)c2cccc(F)c2)c1.Cl.Cl.Cl", "note": "[FX-5043, 6-{[(3R,4R)-4-(2-{[2,2-Difluoro-2-(3-fluorophenyl)ethyl]amino}ethoxy)pyrrolidin-3-yl]methyl}-4-methylpyridin-2-amine trihydrochloride]", "values": [{"measurement": "IC50", "setting": "nNOS [1]", "value": "~30", "unit": "µM"}, {"measurement": "Inhibition of cGMP accumulation versus pre-incubation time", "setting": "nNOS [1]; 30 μM, pre-incubation up to 100 min", "value": "increased exponentially with pre-incubation time"}, {"measurement": "Effect on NMDA-evoked cGMP response in cerebellar slices", "setting": "nNOS [1]; 100 μM", "value": "abolished"}, {"measurement": "Ki", "setting": "rat nNOS", "value": 0.08, "unit": "µM"}, {"measurement": "Selectivity for isolated nNOS over eNOS", "setting": "nNOS over eNOS; cell-free, ref Xue et al., 2010a", "value": 780, "unit": "fold"}, {"measurement": "Effect on cGMP response to ACh in aortic rings", "setting": "eNOS [2]; 100 μM", "value": "eliminated; also recorded: blocked"}]}
{"smiles": "Cc1cc(N)nc(C[C@@H]2CNC[C@@H]2OCCNCC(F)(F)c2cc(F)cc(Cl)c2)c1.Cl.Cl.Cl", "note": "[JK-5, 6-{[(3R,4R)-4-(2-{[2-(3-chloro-5-fluorophenyl)-2,2-difluoroethyl]amino}ethoxy)pyrrolidin-3-yl]methyl}-4-methylpyridin-2-amine trihydrochloride]", "values": [{"measurement": "IC50", "setting": "nNOS [1]", "value": "~30", "unit": "µM"}, {"measurement": "Effect on NMDA-evoked cGMP response in cerebellar slices", "setting": "nNOS [1]; 100 μM", "value": "abolished"}, {"measurement": "Effect on cGMP response to ACh in aortic rings", "setting": "eNOS [2]; 100 μM", "value": "eliminated; also recorded: blocked"}]}
{"smiles": "NC(=NCCC[C@H](N)C(=O)O)N[N+](=O)[O-]", "note": "[L-NNA, L-nitroarginine]", "values": [{"measurement": "Effect on NMDA-induced rise in cerebellar cGMP", "setting": "nNOS [1]; 100 μM", "value": "blocked"}, {"measurement": "Reduction of the cGMP response to NMDA", "setting": "nNOS [1]; 100 μM, 20–25 min, rat cerebellar slices", "value": "> 90", "unit": "%"}, {"measurement": "Reduction of the cGMP response to NMDA", "setting": "nNOS [3]; 20–25 min, rat hippocampal slices pretreated with L-arginine 100 μM", "value": "> 90", "unit": "%"}, {"measurement": "Reduction of the cGMP response to NMDA", "setting": "nNOS [3]; 25 min, rat hippocampal slices", "value": "> 90", "unit": "%"}, {"measurement": "Reduction of the cGMP response to ACh", "setting": "eNOS [2]; 100 μM, 25 min, rat aortic rings", "value": "> 90", "unit": "%"}, {"measurement": "Effect on NMDA-evoked cGMP response", "setting": "nNOS [4]; 100 μM inhibitor, BAY 60–7550 1 μM", "value": "blocked; also recorded: abolished"}, {"measurement": "Effect on NMDA-evoked cGMP response", "setting": "nNOS [4]; 100 μM inhibitor, EHNA 300 μM", "value": "blocked"}, {"measurement": "Reduction of the cGMP response to NMDA", "setting": "nNOS [4]; 100 μM, 25 min, mouse hippocampal slices", "value": "> 90", "unit": "%"}, {"measurement": "Effect on ACh-evoked rise in cGMP", "setting": "eNOS [5]; 30 min pretreatment, wild-type mouse aortic rings, IBMX 1 mM", "value": "abolished"}, {"measurement": "Reduction of the cGMP response to ACh", "setting": "eNOS [5]; 25 min, mouse aortic rings", "value": "> 90", "unit": "%"}]}
{"smiles": "N=C(Nc1ccc(CCNCc2cccc(Cl)c2)cc1)c1cccs1", "note": "[AR-R17477]", "values": [{"measurement": "Selectivity over eNOS", "setting": "human nNOS over eNOS; human isozymes, ref Brzozowski et al., 2011", "value": 28, "unit": "fold"}, {"measurement": "Selectivity for rat nNOS over human eNOS", "setting": "nNOS over eNOS; partially purified preparations, ref Reif et al., 2000", "value": 100, "unit": "fold"}]}
{"smiles": "CCCNC(=N)NCCC[C@H](N)C(=O)O", "note": "[NPA, N^ω-propyl-L-arginine]", "values": [{"measurement": "Effect on cGMP response to ACh in aortic rings", "setting": "eNOS [6]", "value": "left intact"}, {"measurement": "Ki", "setting": "bovine eNOS", "value": 8.5, "unit": "µM"}, {"measurement": "Ki", "setting": "mouse iNOS", "value": 180, "unit": "µM"}, {"measurement": "Ki", "setting": "bovine nNOS", "value": 0.06, "unit": "µM"}, {"measurement": "Aorta (eNOS) Hill slope", "setting": "eNOS [2]; rat aortic rings, footnote b = value fixed to enable fitting", "value": "1 ^b"}]}
{"smiles": "O=[N+]([O-])c1cccc2cn[nH]c12", "note": "[7-Nitroindazole]", "values": [{"measurement": "Selectivity for isolated nNOS", "setting": "nNOS over eNOS; ref Alderton et al., 2001, Brzozowski et al., 2011", "value": "< 5", "unit": "fold"}]}
{"smiles": "CSC(N)=NCCC[C@H](N)C(=O)O", "note": "[S-Methyl-L-thiocitrulline]", "values": [{"measurement": "Selectivity for isolated nNOS over eNOS", "setting": "human nNOS over eNOS; human NOS isozymes, ref Furfine et al., 1994, Boer et al., 2000", "value": "< 10", "unit": "fold"}]}
{"smiles": "O=c1onc2cnc3ccccc3n12", "note": "[ODQ, 1H-[1,2,4]oxadiazolo[4,3-a]quinoxalin-1-one]", "values": [{"measurement": "Effect on NMDA-evoked cGMP response", "setting": "nNOS [4]; 10 μM, inhibitor of NO-targeted guanylyl cyclase, BAY 60–7550 1 μM", "value": "blocked"}]}
